Results reported in ChEMBL document CHEMBL1126622, “2-substituted 1,2-dihydro-3H-dibenz[de,h]isoquinoline-1,3-diones. A new class of antitumor agent” (J Med Chem, 1993).

What was measured:
[1] = test system: L1210; test: Tested against L1210 resistant murine leukemia cells by MTT tetrazolium dye assay; type: functional, cell-based; conditions: Mus musculus
In short: (§1)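 Suspension L1210 cells (drug-sensitive and multidrug-resistant lines), 50 000/well, drug added day 2 from DMSO stock serially diluted in PBS pH 7.4, 10^1–10^-5 μg/mL in half-log steps, final DMSO ≤0.1%; continuous 6-day exposure at 37 °C, 5% CO2; MTT added 4 h, formazan dissolved in DMSO, A570; percent of untreated control; six wells per concentration, IC50s averaged.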

[2] = test system: L1210; test: Tested against L1210 sensitive murine leukemia cells by MTT tetrazolium dye assay; type: functional, cell-based; conditions: Mus musculus; in short: as §1
[3] = test system: OVCAR-3; test: Tested against OVCAR-3 human ovarian cancer cells by sulforhodamine B (SRB) assay; type: functional, cell-based
In short: (§2)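 Adherent UACC375 melanoma and OVCAR3 ovarian cells, SRB assay: plating and dosing as for MTT (50 000/well, 10^1–10^-5 μg/mL half-log, DMSO ≤0.1%), 8-day exposure; fixed with 10% TCA 1 h at 4 °C, stained 30 min with 0.4% SRB in 1% acetic acid, dye dissolved in 10 mM Tris base pH 10.5, OD 564 nm; six wells per concentration, IC50s averaged.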

[4] = Tested against UACC375 human melanoma cancer cells by sulforhodamine B (SRB) assay; type: functional, cell-based; conditions: Cancer cell lines; in short: as §2
[5] = Tested for in vitro for cardiotoxicity by performing neonatal rat heart myocyte assay method; type: functional
In short: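 Neonatal rat heart myocytes exposed to drug for 1 h; cytotoxicity read as cellular ATP/protein ratio relative to untreated controls; IC50 is the 1-h concentration halving this ratio.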

[6] = Average mean for IC50 values in the four cell lines (UACC375,OVCAR3,L1210 sensitive,L1210 resistant); type: functional; set-up: unit not given here
In short: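 Mean of the IC50 values from the four tumor lines: UACC375 and OVCAR3 by SRB (8-day exposure), sensitive and resistant L1210 by MTT (6-day continuous exposure).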

[7] = The quotient of the IC50 is the myocytes divided by the mean IC50 in the four cell lines (UACC375,OVCAR3,L1210 sensitive,L1210 resistant); type: ADME; conditions: read-out: Toxicity ratio
In short: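 Ratio of the myocyte IC50 (1-h exposure, ATP/protein ratio read-out) to the mean tumor-cell IC50 across the four lines, UACC375 and OVCAR3 by SRB, sensitive and resistant L1210 by MTT.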

[8] = Acid dissociation constant was determined; type: ADME
In short: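 Hydrochloride salt (0.165 mmol) dissolved in 0.982 N HCl to give 1 mequiv acid beyond amine protonation; stirred and titrated with 0.926 N NaOH with pH-meter monitoring.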

[9] = test system: COLO 480; test: Tested against human colon carcinoma COLO 480 cell line in vitro; type: functional, cell-based
In short: (§3)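 Human colon carcinoma lines, MTT assay: 50 000 cells/well, drug added day 2 (DMSO stock diluted in PBS pH 7.4, 10^1–10^-5 μg/mL half-log steps, final DMSO ≤0.1%), 6-day exposure at 37 °C, 5% CO2; MTT 4 h, formazan in DMSO read at 570 nm vs untreated control; six wells per concentration, IC50 averaged.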

[10] = test system: COLO 205; test: Tested against human colon carcinoma COLO 205 cell line in vitro; type: functional, cell-based; in short: as §3
[11] = test system: HCT-15; test: Tested against human colon carcinoma HCT 15 cell line in vitro; type: functional, cell-based; in short: as §3
[12] = test system: HT-29; test: Tested against human colon carcinoma HT 29 cell line in vitro; type: functional, cell-based; in short: as §3
[13] = test system: L1210; test: Tested for percent increase in life span in L1210 leukemia cells after intraperitoneal dose of 15 mg/kg in mice; type: functional; conditions: Mus musculus, L1210, ip
In short: (§4)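 Standard NCI protocol: leukemia cells implanted intraperitoneally, with drug given ip on days 1, 5 and 9. Read-out is percent increase in life span, 100 × (treated life span − control life span)/control life span.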

[14] = test system: L1210; test: Tested for percent increase in life span in L1210 leukemia cells after intraperitoneal dose of 30 mg/kg in mice; type: functional; conditions: Mus musculus, L1210, ip; in short: as §4
[15] = test system: L1210; test: Tested for percent increase in life span in L1210 leukemia cells after intraperitoneal dose of 45 mg/kg in mice; type: functional; conditions: Mus musculus, L1210, ip; in short: as §4
[16] = test system: L1210; test: Tested for percent increase in life span in L1210 leukemia cells after intraperitoneal dose of 5 mg/kg in mice; type: functional; conditions: Mus musculus, L1210, ip
In short: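 Standard NCI protocol: leukemia cells implanted intraperitoneally, with drug given ip once daily on days 1–5. Read-out is percent increase in life span, 100 × (treated life span − control life span)/control life span.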

[17] = test system: LoVo; test: Tested against human colon carcinoma LoVo cell line in vitro; type: functional, cell-based; in short: as §3
[18] = test system: B16; test: Tested for percent tumor growth inhibition in B16 melanoma cells after intraperitoneal dose of 15 mg/kg in mice; conditions: Mus musculus, B16, ip; read-out: TGI
[19] = test system: B16; test: Tested for percent tumor growth inhibition in B16 melanoma cells after intraperitoneal dose of 30 mg/kg in mice; conditions: Mus musculus, B16, ip; read-out: TGI

Structure (SMILES)	IC50 [1] [nM]	IC50 [2] [nM]	IC50 [3] [nM]	IC50 [4] [nM]	IC50 [5] [nM]	Average [6]	selectivity ratio [7]	pKa [8]	IC50 [9] [nM]	IC50 [10] [nM]	IC50 [11] [nM]	IC50 [12] [nM]	ILS at 15 mg/kg [13] [%]	ILS at 30 mg/kg [14] [%]	ILS at 45 mg/kg [15] [%]	ILS at 5 mg/kg [16] [%]	IC50 [17] [nM]	inhibition in vivo at 15 mg/kg [18] [%]	inhibition in vivo at 30 mg/kg [19] [%]
O=C1c2cccc3cc4ccccc4c(c23)C(=O)N1CCNCCO	41	18	81	67	943	52	18												
O=C1c2cccc3cc4ccccc4c(c23)C(=O)N1c1cccnc1	554	544	1940	2490	> 25000	1380	> 20												
O=C1c2cccc3cc4ccccc4c(c23)C(=O)N1CCc1ccccn1	15500	6440	3870	6440	> 25000	8054	> 3	5.4											
CN(C)CCN1C(=O)c2cccc3cc4ccccc4c(c23)C1=O [AZONAFIDE]	7	7	57	71	1980	36	56	7.3	3	36	8	63	25	62.5	79	90	6	74	
O=C1c2cccc3cc4ccccc4c(c23)C(=O)N1N1CC1	791	791	7910	2530		3006													
CCN1CCCC1CN1C(=O)c2cccc3cc4ccccc4c(c23)C1=O (stereo not drawn)	55	36	214	119	15200	106	143												
O=C1c2cccc3cc4ccccc4c(c23)C(=O)N1c1ncc[nH]1	148	207	2430	1620		1103													
O=C1c2cccc3cc4ccccc4c(c23)C(=O)N1Cc1ccccn1	26700	26700	17400	12000	> 25000	20722	> 1												
O=C1c2cccc3cc4ccccc4c(c23)C(=O)N1CCN1CCCCC1	51	51	89	178	10400	92	13												
O=C1c2cccc3cc4ccccc4c(c23)C(=O)N1CCN1CCCC1	11.8	14.5	66	39	920	33	28												
CN(C)c1ccc(N2C(=O)c3cccc4cc5ccccc5c(c34)C2=O)cc1	1790	187	16200	4980	37300	4537	8												
O=C1c2cccc3cc4ccccc4c(c23)C(=O)N1CCN1CCOCC1	512	512	639	511	> 25000	544	> 50												
CN(C)CCCN1C(=O)c2cccc3cc4ccccc4c(c23)C1=O	82	54	462	245	11400	211	113	7.3											
CN(C)CCN1C(=O)c2cccc3cc(N)cc(c23)C1=O [AMONAFIDE]	625	625	2180	2030	48400	1365	36	7.3						45	87.5				23
O=C1c2cccc3cc4ccccc4c(c23)C(=O)N1Cc1cccnc1	2670	1870	8020	11400	> 25000	5983	> 4												
CCN1CCCC(N2C(=O)c3cccc4cc5ccccc5c(c34)C2=O)C1 (stereo not drawn)	609	635	1180	1650	8760	1020	8.3												
CN1CCCC1CCN1C(=O)c2cccc3cc4ccccc4c(c23)C1=O (stereo not drawn)	56	51	203	190	7080	125	57												
O=C1c2cccc3cc4ccccc4c(c23)C(=O)N1CCN1CCNCC1	463	174	1970	463	6710	767	8.8												
CNCCN1C(=O)c2cccc3cc4ccccc4c(c23)C1=O	20.6	10	44	59	7060	33	211												
O=C1c2cccc3cc4ccccc4c(c23)C(=O)N1CCCN(CCO)CCO	142	76	163	217	8910	150	60												
